Reference: ChEMBL document CHEMBL1132328, “4-Hydroxy-1-[2-(4-hydroxyphenoxy)ethyl]-4-(4-methylbenzyl)piperidine: a novel, potent, and selective NR1/2B NMDA receptor antagonist” (J Med Chem, 1999)

Key:
[1] = molecular target: T1, Adrenergic receptor alpha-1 (Rattus norvegicus, UniProt P15823+P23944+P43140); experiment: Affinity for alpha-1 adrenergic receptor in rat was determined by [3H]- prazosin binding assay
T1 sequence (P15823 whole entry): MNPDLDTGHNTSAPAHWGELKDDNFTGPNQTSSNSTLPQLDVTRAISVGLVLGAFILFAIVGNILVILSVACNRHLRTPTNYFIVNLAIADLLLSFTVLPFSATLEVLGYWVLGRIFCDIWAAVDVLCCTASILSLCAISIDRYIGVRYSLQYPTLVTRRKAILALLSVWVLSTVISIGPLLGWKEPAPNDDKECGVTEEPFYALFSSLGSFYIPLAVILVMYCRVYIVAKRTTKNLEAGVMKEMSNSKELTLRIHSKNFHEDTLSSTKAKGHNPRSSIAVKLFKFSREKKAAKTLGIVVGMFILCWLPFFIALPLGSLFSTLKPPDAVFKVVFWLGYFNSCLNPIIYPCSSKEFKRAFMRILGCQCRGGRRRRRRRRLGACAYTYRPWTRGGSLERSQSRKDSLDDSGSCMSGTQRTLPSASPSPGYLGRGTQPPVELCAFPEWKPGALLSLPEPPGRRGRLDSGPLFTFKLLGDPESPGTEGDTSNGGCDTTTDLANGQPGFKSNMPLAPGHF
T1 sequence (P23944 whole entry): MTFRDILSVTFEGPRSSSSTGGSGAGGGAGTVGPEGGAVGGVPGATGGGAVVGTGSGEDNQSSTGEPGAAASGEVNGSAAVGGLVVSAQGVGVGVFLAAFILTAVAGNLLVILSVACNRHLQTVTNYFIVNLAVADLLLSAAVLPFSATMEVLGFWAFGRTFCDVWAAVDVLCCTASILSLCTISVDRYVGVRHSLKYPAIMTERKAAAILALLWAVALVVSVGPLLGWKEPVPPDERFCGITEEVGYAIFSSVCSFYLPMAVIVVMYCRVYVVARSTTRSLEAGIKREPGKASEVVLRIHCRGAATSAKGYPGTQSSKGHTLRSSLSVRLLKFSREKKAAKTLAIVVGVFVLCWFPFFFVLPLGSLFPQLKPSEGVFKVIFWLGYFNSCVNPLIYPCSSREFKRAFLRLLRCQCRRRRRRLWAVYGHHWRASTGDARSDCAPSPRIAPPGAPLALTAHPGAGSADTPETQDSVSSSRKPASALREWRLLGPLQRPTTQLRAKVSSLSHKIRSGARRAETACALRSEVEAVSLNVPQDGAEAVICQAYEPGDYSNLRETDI
T1 sequence (P43140 whole entry): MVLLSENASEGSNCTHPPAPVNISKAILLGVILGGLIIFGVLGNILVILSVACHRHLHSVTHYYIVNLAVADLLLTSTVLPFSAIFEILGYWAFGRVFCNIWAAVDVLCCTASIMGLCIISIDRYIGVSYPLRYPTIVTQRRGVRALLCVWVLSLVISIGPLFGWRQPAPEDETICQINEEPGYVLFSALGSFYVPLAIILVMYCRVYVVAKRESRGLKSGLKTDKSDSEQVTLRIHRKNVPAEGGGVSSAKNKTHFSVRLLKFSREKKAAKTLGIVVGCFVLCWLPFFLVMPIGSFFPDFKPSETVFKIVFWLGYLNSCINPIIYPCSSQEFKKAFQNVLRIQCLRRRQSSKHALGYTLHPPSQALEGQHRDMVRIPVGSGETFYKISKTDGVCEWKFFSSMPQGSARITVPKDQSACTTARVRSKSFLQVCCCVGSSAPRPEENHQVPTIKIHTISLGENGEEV
In short: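 Rat cortex membranes (sucrose/Tris homogenate, washed three times in 140 mM NaCl/5 mM MgCl2/50 mM Tris-HCl pH 7.4) incubated with 0.8 nM [3H]prazosin for 60 min at room temperature. Test compounds at nine concentrations in duplicate, 1% DMSO final. Nonspecific binding defined with phentolamine. Reaction stopped by filtration through GF/B filters, then scintillation counting. IC50 from a sigmoidal fit.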

[2] = molecular target: Glutamate NMDA receptor; Grin1/Grin2b (Rattus norvegicus, UniProt P35439+Q00960); experiment: In vitro inhibitory concentration against NMDA responses at NR1A/2B receptors expressed in Xenopus oocytes; format: functional, cell-based, Oocyte
In short: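 Two-electrode voltage clamp of oocytes expressing cloned NR1A/2B, held at -70 mV in Ca2+-free Ringer (BaCl2 1.8 mM, Hepes 5 mM, pH 7.4). Drugs in DMSO (0.1–1% final) applied by bath perfusion. IC50 from partial 3–5-point concentration-inhibition curves fitted with residual minimum fixed at 0.15. Mean ± SE.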

[3] = molecular target: Glutamate NMDA receptor; Grin1/Grin2c (Rattus norvegicus, UniProt P35439+Q00961); experiment: In vitro inhibitory concentration against NMDA responses at NR1A/2C receptors expressed in Xenopus oocytes; format: functional, cell-based, Oocyte
[4] = molecular target: Glutamate NMDA receptor; Grin1/Grin2a (Rattus norvegicus, UniProt P35439+Q00959); experiment: In vitro inhibitory concentration against NMDA responses at cloned NR1A/2A receptors expressed in Xenopus oocytes; format: functional, cell-based, Oocyte
[5] = tested on: Rattus; experiment: Inhibition of voltage -gated K+ currents was measured by whole cell voltage clamp recordings from dissociated rat superior cervical ganglion neurons at 10 uM; format: functional
In short: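 SCG neurons from 1–4-day-old rat pups, recorded 24–48 h after plating. Whole-cell clamp held at -60 mV; 30-ms steps to +50 mV. Bath solution Hepes/glucose pH 7.4; pipette solution KCl/K-aspartate/EGTA pH 7.3. Compound diluted from 10 mM DMSO stock and applied by local perfusion after control responses. Result given as percent inhibition of sustained K+ current.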

[6] = organism: Mus musculus; experiment: ED50 value was calculated by mouse electric shock assay (MES).; format: functional
In short: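 Anticonvulsant testing in mice by maximal electroshock. Compounds dissolved in 0.05 M Tris and given iv. Seizure protection tested at peak activity, 2 min after dosing.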

Glutamate NMDA receptor; Grin1/Grin2c, sequence (Q00961 whole entry, other chains not shown): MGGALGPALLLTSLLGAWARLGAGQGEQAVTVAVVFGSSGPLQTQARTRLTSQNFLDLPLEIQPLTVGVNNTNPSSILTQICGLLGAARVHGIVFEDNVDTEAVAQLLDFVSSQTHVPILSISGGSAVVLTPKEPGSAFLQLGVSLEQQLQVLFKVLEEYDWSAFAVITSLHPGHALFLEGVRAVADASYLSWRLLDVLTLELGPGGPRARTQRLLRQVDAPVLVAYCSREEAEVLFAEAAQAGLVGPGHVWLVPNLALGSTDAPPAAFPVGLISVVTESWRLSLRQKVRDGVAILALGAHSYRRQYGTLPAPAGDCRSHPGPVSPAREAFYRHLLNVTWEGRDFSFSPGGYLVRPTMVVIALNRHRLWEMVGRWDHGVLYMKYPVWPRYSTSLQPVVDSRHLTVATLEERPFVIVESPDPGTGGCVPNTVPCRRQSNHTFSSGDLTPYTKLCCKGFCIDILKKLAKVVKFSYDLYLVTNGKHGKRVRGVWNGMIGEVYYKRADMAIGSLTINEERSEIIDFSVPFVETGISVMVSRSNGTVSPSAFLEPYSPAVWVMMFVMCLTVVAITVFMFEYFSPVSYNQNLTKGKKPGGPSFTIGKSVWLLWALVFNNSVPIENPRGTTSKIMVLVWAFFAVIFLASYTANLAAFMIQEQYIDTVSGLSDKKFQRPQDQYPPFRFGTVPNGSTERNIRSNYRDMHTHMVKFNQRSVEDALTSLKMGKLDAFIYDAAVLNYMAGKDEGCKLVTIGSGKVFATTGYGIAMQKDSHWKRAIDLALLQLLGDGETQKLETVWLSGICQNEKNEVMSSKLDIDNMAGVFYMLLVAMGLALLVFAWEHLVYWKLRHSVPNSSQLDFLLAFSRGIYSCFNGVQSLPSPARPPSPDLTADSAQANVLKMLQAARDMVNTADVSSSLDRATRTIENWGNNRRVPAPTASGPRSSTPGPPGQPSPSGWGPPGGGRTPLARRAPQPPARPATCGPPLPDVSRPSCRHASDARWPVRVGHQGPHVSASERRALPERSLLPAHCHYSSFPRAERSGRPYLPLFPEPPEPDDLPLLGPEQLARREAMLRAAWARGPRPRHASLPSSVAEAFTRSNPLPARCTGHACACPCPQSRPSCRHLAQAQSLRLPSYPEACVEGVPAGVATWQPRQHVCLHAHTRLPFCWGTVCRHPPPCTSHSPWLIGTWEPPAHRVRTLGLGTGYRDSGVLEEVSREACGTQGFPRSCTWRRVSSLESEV
Glutamate NMDA receptor; Grin1/Grin2a, sequence (Q00959 whole entry, other chains not shown): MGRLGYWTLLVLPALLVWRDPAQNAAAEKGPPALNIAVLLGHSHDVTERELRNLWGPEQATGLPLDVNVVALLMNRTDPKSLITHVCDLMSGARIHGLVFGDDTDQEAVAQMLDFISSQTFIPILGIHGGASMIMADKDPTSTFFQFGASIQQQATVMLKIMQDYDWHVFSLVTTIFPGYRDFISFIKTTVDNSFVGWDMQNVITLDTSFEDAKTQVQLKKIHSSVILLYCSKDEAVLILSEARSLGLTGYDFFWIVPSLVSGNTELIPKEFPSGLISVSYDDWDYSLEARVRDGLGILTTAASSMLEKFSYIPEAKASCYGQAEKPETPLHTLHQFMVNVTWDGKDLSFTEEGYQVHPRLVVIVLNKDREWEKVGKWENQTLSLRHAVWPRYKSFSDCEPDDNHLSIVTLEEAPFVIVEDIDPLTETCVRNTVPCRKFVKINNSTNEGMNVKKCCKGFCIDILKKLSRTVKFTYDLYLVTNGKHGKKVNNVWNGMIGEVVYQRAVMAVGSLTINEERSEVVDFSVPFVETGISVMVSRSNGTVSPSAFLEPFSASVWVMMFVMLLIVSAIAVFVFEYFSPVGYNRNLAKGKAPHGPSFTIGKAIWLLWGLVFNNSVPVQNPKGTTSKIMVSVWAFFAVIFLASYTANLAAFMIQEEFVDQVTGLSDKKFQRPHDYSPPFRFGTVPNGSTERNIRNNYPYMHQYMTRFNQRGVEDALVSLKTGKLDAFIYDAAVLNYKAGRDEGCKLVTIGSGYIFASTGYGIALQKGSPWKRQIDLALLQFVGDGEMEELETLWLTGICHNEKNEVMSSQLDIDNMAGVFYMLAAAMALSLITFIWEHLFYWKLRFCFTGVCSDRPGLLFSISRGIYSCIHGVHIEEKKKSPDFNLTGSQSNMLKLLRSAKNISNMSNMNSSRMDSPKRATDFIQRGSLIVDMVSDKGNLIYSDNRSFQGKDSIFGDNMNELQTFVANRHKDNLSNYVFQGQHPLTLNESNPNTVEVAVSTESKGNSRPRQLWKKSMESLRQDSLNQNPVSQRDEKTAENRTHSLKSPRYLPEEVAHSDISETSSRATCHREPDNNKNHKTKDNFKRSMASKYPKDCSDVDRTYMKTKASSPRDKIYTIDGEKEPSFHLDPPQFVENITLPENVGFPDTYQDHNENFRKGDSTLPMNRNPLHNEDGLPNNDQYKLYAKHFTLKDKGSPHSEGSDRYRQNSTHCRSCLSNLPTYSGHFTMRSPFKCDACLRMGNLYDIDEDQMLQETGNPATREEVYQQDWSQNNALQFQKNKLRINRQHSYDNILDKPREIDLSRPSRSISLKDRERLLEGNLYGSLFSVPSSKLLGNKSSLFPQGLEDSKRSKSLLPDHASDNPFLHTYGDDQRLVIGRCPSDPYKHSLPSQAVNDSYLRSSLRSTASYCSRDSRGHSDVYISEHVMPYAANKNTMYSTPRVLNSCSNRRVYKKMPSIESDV
Glutamate NMDA receptor; Grin1/Grin2b, sequence (Q00960 whole entry, other chains not shown, the tested form may be a part): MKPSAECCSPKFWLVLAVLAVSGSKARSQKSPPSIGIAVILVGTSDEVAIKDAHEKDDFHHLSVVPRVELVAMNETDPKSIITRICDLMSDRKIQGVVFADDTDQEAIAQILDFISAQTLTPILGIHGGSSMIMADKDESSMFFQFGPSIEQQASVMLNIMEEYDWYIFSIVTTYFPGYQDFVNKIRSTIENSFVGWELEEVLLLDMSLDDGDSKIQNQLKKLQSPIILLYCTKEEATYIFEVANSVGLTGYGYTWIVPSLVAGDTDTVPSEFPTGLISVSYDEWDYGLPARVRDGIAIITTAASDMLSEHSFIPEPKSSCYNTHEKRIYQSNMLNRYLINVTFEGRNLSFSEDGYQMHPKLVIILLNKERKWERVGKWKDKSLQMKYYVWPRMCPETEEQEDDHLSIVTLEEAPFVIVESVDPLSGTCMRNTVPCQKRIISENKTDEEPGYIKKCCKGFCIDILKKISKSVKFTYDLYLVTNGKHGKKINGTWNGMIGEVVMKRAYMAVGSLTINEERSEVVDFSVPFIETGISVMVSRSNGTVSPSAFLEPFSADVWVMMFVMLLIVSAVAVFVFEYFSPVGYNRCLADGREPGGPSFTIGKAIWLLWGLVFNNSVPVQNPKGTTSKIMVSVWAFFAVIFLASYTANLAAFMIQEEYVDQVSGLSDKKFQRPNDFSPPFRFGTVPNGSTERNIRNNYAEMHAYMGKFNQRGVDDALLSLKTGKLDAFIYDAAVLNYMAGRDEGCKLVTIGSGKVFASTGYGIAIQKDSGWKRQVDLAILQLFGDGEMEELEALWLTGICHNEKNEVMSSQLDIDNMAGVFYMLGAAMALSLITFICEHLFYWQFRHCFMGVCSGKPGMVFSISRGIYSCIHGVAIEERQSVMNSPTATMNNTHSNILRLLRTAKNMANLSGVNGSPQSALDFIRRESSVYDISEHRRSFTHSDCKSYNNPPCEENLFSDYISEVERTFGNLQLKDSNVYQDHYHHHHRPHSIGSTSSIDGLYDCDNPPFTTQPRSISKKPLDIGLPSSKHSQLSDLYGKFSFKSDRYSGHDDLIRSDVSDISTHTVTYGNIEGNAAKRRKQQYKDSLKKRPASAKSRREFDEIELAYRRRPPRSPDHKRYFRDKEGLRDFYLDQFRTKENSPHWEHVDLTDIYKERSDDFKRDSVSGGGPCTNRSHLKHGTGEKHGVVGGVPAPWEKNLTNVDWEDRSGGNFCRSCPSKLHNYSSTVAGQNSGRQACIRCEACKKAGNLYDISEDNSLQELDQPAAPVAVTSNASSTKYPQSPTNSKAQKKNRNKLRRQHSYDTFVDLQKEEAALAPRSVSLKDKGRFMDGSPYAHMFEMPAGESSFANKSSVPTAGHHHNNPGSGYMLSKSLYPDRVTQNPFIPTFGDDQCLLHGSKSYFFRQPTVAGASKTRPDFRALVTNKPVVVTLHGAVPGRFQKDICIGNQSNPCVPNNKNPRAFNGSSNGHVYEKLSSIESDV

Oc1ccc(OCCN2CCC(Cc3ccc(F)cc3)CC2)cc1
IC50 [1]: 1.6 µM | IC50 [2]: 0.05 µM | IC50 [3]: > 100 µM | IC50 [4]: 21 µM | inhibition at 10 µM [5]: 53% | ED50 [6]: 3 mg/kg

OC(CN1CCC(Cc2ccc(F)cc2)CC1)c1ccc(Cl)cc1 (configuration not stated) [ELIPRODIL]
IC50 [1]: 3.3 µM | IC50 [2]: 1.4 µM | IC50 [3]: 100 µM | IC50 [4]: 100 µM | inhibition at 10 µM [5]: 67% | ED50 [6]: 1 mg/kg

Cc1ccc(CC2(O)CCN(CCOc3ccc(O)cc3)CC2)cc1
IC50 [1]: 27 µM | IC50 [2]: 0.043 µM | IC50 [3]: > 100 µM | IC50 [4]: > 100 µM | inhibition at 10 µM [5]: 23% | ED50 [6]: 1.5 mg/kg

Oc1ccc(OCCN2CCC(c3ccccc3)CC2)cc1
IC50 [2]: 7.7 µM | IC50 [3]: > 100 µM | IC50 [4]: 110 µM

c1ccc(CC2CCN(CCOc3ccccc3)CC2)cc1
IC50 [1]: 0.82 µM | IC50 [2]: 0.63 µM | IC50 [3]: > 100 µM | IC50 [4]: > 100 µM | inhibition at 10 µM [5]: 65% | ED50 [6]: 2 mg/kg

C[C@@H]([C@H](O)c1ccc(O)cc1)N1CCC(Cc2ccccc2)CC1 [(R,S)-IFENPRODIL]
IC50 [1]: 0.22 µM | inhibition at 10 µM [5]: 54% | ED50 [6]: 7 mg/kg

Cc1ccc(CC2CCN(CCOc3ccc(O)cc3)CC2)cc1
IC50 [1]: 1.8 µM | IC50 [2]: 0.028 µM | IC50 [3]: > 100 µM | IC50 [4]: > 100 µM | inhibition at 10 µM [5]: 67% | ED50 [6]: 0.7 mg/kg

Oc1ccc(OCCN2CCC(Cc3ccccc3)CC2)cc1
IC50 [1]: 0.47 µM | IC50 [2]: 0.025 µM | IC50 [3]: > 100 µM | IC50 [4]: > 100 µM | inhibition at 10 µM [5]: 46% | ED50 [6]: 2 mg/kg
